Compound activity deposited in PubChem by several laboratories.
Jurkat tox 60K = cytotoxic compounds reducing Jurkat cell viability | Jurkat E6.1 viability, ATP luminescence, 48 h | inhibition, % at 4 µM | hit rate 1.2% among 56,000;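 active means inhibition above the mean inhibition of all tested compounds plus 3 SD, cut at about 28% in these data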
PTK2B oligo ant = antagonists of human Pyk2 oligomerization. Q14289. Q293 cells, Pyk2 FERM NanoBiT luminescence; stronger effect = lower value. z-score (the deposit names both 25 µM and 10 µM). hit rate 0.83% among 99,000. AID 1347419;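 active means Z-score of -3 or lower, scaled per plate to the spread of control and sample wells; inactive means z-score above -3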;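 further: negative z-score means lost luminescence so less FERM oligomerization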
Target sequence (Q14289 whole entry, looked up): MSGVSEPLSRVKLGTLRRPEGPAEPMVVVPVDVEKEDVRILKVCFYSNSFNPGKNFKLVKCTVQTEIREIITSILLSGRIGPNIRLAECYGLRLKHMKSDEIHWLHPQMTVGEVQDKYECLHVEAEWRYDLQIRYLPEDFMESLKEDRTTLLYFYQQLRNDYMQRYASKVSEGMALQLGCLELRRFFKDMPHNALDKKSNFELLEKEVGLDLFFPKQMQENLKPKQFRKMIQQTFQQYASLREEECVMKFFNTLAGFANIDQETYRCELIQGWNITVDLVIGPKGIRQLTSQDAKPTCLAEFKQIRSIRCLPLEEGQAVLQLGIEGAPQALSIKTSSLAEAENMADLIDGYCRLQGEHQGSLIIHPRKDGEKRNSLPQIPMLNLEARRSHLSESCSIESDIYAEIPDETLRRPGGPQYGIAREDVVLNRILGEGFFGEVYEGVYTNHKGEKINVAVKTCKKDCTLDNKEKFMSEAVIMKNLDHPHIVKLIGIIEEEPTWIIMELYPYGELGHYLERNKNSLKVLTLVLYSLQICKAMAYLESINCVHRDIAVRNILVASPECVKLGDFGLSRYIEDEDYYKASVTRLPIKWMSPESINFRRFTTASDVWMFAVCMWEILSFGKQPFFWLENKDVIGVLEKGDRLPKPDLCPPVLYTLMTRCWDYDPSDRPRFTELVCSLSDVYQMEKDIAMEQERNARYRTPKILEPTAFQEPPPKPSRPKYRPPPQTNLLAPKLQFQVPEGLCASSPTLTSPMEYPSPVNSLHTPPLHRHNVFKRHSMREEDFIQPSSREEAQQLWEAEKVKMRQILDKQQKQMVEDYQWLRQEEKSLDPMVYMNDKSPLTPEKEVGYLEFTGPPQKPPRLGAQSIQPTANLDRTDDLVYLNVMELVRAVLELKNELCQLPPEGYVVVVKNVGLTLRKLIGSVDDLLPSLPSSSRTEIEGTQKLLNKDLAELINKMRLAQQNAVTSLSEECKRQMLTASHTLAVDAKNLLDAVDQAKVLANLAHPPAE
H69AR growth 86K = growth inhibitors of human H69AR lung tumor cells; H69AR lung tumor viability, ATP luminescence, 72 h; stronger effect = lower value; viability, % at 10 µM; hit rate 6% among 85,000;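 active means viability at or below 40%; inactive means viability above 40%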;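 further: multidrug resistant small cell line overexpressing MRP-1 efflux transporter; 100% = mean luminescence of untreated control wells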
MT1-MMP txn act = MT1-MMP promoter transcription activation; hit rate 0.16% among 86,000; HT1080 MT1-MMP promoter luciferase reporter, luminescence, overnight; stronger effect = higher value; activation factor at 10 µM;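 active means activation factor of at least 2 for MT1-MMP transcription at 10 µM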
HUVEC inhibit = inhibitors of human endothelial cell proliferation. HUVEC proliferation, CellTiter-Glo luminescence, 72 h; stronger effect = lower value. viability, % at 10 µM (by protocol). AID 648. hit rate 1.1% among 86,000;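 active means viability at or below 30%; inactive means viability above 30%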;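 further: 100% = median luminescence of DMSO-only cell control wells on each plate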
Lung fibro prol = blocks proliferation of human lung fibroblasts; LL 47 human lung fibroblast viability, ATP luminescence; stronger effect = lower value; viability, % at 10 µM; hit rate 1.1% among 85,000;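 active means viability at or below 50% in the single dose screen; inactive means viability above 50%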;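 further: compound exposure lasted 72 h before the ATP readout; 100% = median luminescence of untreated cell-only wells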
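material = human LL 47 lung fibroblast cells | dosing = compounds added from tenfold dosing solution, 0.1% DMSO final | timing = overnight cell rest, 72 h compound treatment at 37 °C | measured by = CellTiter-Glo luminescence measuring cellular ATP | evaluation = % viability versus median cells-only luminescence | control set = cell-only wells, no compound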
Active calls of the source: *; x = not tested or not shown. Hits are enriched below; roughly 5.9% of the tested compounds scored in any of these assays.

SMILES	Jurkat tox 60K	PTK2B oligo ant	H69AR growth 86K	MT1-MMP txn act	HUVEC inhibit	Lung fibro prol
COCCNC(=O)Cn1c(=O)n(Cc2ccc(C(=O)NCc3ccco3)cc2)c(=O)c2ccccc21	9	x	88	1.3	99	104
CCOC(=O)Nc1ccc(S(=O)(=O)NCc2ccccc2)cc1	5	-0.56	x	1.1	101	95
CCc1ccc(N(CC(=O)Nc2nc3ccc(C)cc3s2)S(=O)(=O)c2c(C)noc2C)cc1	x	x	3.3*	x	50	98
Cc1ccnc(NC(=O)c2c(O)c3ccccc3n(C)c2=O)c1	6	x	5.7*	0.9	131	76
Cc1nc2ccc(Nc3nc4cc(S(=O)(=O)N5CCOCC5)ccc4o3)cc2s1	3	-1.5	77	1	89	104
O=S(=O)(c1ccc(Cl)c(Cl)c1)c1snnc1-c1ccccc1	x	-0.43	-0.2*	x	3.6*	4.8*
COc1cccc2cc(C(=O)N3CCc4ccccc4C3)c(=O)oc12	0	-0.11	89	1.6	108	93
O=C(CSc1ncnc2c1oc1ccccc12)Nc1cccc(C(F)(F)F)c1	7	x	17*	1.1	45	95
CCN(CC)CCNc1nc2c(c(=O)[nH]c(=O)n2C)n1CC(O)COc1ccc(Cl)cc1Cl (centres undefined)	2	-0.46	77	1.2	83	92
CC1(C)CC(=O)C2=C(C1)OC(N)=C(C#N)C2C#Cc1ccccc1 (centres undefined)	7	-0.18	1.7*	1.4	43	79
COc1ccc(C(NC(C)=O)c2ccc3cccnc3c2O)c(OC)c1 (centres undefined)	86*	-1.8	0.9*	0.5	2.4*	15*
COc1ccc(CN(C(=O)c2ccc3c(c2)OCCO3)C(C(=O)NC2CCCCC2)c2ccc3ncccc3c2)cc1 (centres undefined)	x	-1	x	x	x	x
N#Cc1c(-c2ccco2)cc(-c2ccccn2)nc1N	1	1.1	35*	1.3	86	88
COC(=O)Nc1ccc(S(=O)(=O)Nc2cccc3ccccc23)cc1	x	-0.38	35*	1.2	80	x
O=C(CCN1Cc2ccccc2C1)c1ccc2c(c1)OCCO2	-2	-0.72	1.0*	1	98	79
CC(=O)Nc1ccc(N2C(C(C)=O)=NN(c3ccc(Cl)cc3)C2c2sccc2C)cc1 (centres undefined)	x	-1.6	38*	1.3	54	94
c1ccc(-c2nc3nonc3nc2-c2ccccc2)cc1	11	0.43	1.9*	0.8	52	17*
COc1ccc(C(=O)Nc2nnc(-c3ccco3)s2)cc1	x	-0.08	8.2*	x	55	97
COCCNC(=O)Cn1nc(C(F)(F)F)c(Cl)c1C	3	0.46	86	1.1	91	92
CCOC(=O)c1nn(-c2cccc(OC)c2)c(-c2ccccc2)c1C(=O)c1ccccc1	x	-4.2*	x	x	x	x
O=C(CN1CCN(Cc2ccccc2)CC1)N1CCCc2c1c(=O)oc1ccc(O)cc21	3	-2	7.6*	1	31	82
Nc1nc(CSc2nnnn2-c2ccccc2)nc(N2CCCc3ccccc32)n1	3	-4*	28*	0.9	70	96
CCOC(=O)N1CCN(C(=O)CN(c2ccc(OCc3ccccc3)cc2)S(C)(=O)=O)CC1	-6	0.64	x	1.1	98	91
CCc1ccc(NC(=O)CN(c2ccc3c(c2)OCO3)S(=O)(=O)c2c(C)noc2C)cc1	-2	x	98	1.4	104	94
Cc1nn(Cc2cccc(C(=O)N3N=C(C(F)F)CC3(O)C(F)F)c2)c(C)c1[N+](=O)[O-] (centres undefined)	x	-0.11	x	x	x	x
SMILES	Jurkat tox 60K	PTK2B oligo ant	H69AR growth 86K	MT1-MMP txn act	HUVEC inhibit	Lung fibro prol
CC(=O)Nc1ccc(S(=O)(=O)NC2=C(N3CCN(Cc4ccccc4)CC3)C(=O)c3ccccc3C2=O)cc1	x	x	31*	1.1	7.0*	103
Cc1cc2cc(CN(Cc3ccco3)C(=O)NCc3ccccc3)c(=O)[nH]c2cc1C	-3	0.9	77	1.1	97	95
O=C(Nc1ccc(N2CCOCC2)cc1)c1ccc2nc(-c3ccco3)c(-c3ccco3)nc2c1	-2	-2.5	29*	1.2	52	83
O=C(Nc1ccccc1N1CCCC1)c1cc2ccccc2o1	6	-0.92	61	2*	95	92
CCC/S(CC1CC1(Cl)Cl)=N\S(=O)(=O)c1ccc(C)cc1 (centres undefined)	x	0.44	105	1.1	81	96
N#Cc1c(NCCN)nc(NCc2ccccc2)c2c1CCN(Cc1ccccc1)C2	x	0.33	47	1.1	18*	83
CNC(=O)c1[nH]cnc1C(=O)Nc1ccccc1C	x	1.2	100	1.1	101	107
COC(=O)C(NC(C)=O)(Nc1nc2c(C)cc(C)cc2s1)C(F)(F)F (centres undefined)	x	-1.2	26*	1.3	71	88
O=S(=O)(/C=C/c1ccccc1)Oc1ccccc1	x	0.01	7.4*	1.2	77	64
CCn1c(SCC(=O)Nc2nc3c(s2)CCCC3)nc2c1c(=O)n(C)c(=O)n2C	-6	x	17*	1.1	92	86
Cc1ccc(Cl)cc1NC(=O)c1cccc(OC(F)F)c1	x	-0.94	x	x	x	x
O=C(C1CCN(S(=O)(=O)c2cccc3cccnc23)CC1)N1CCN(c2ccc(Cl)cc2)CC1	38*	x	61	1	91	90
Cc1cccc(NC(=S)NC2CC3CCCC(C2)N3Cc2cccs2)c1 (centres undefined)	x	-0.46	x	x	x	x
O=C(CSc1ncnc2c1oc1ccccc12)Nc1nc2ccccc2s1	x	x	13*	x	16*	103
Cc1cnnc2ccc3c(no[n+]3[O-])c12	x	-0.3	33*	1.2	102	107
Clc1ccc(Nc2ncnc3c2cnn3-c2ccccc2)cc1	1	x	95	1.2	93	100
CCN(CC)C(=O)C(=O)c1cccn1-c1ccccc1C#N	x	-0.79	104	1	97	116
CCC(Sc1nc2cc3c(cc2c(=O)n1Cc1ccco1)OCO3)C(=O)Nc1cccc(OC)c1 (centres undefined)	x	-0.99	11*	0.9	4.1*	36*
CN(C)CCNC(=O)c1coc(=O)c(Br)c1	0	-0.24	64	1.2	112	106
Cc1cccnc1Nc1nc(-c2ccccn2)cs1	x	-0.94	0.4*	x	16*	3.2*
Cc1cccc(C)c1Nc1nnc(SCC(=O)c2ccc3c(c2)NC(=O)CO3)s1	x	0.5	x	x	x	x
Cc1c(C(=O)OCC2CCCO2)[nH]c2c1C(=O)CC(c1ccco1)C2 (centres undefined)	78*	0	28*	0.7	57	57
COC(=O)[C@@]1(Cc2ccccc2)[C@H]2c3cc(C(=O)N4CCCC4)n(Cc4ccccn4)c3C[C@H]2CN1C(=O)c1ccccc1	x	x	x	1.2	x	x
